Data taken from ChEMBL document CHEMBL1142527, “Tricyclic [1,2,4]triazine 1,4-dioxides as hypoxia selective cytotoxins” (J Med Chem, 2008).

What was measured:
HT-29 [1] = test: Cytotoxicity against human HT-29 cells after 4 hrs under strict hypoxic condition; format: functional, cell-based; settings: Homo sapiens, HT-29, 4 h
[2] = Solubility at 22 degC in culture medium in presence of 5% fetal calf serum; format: physicochemical
Summary of the method: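 Solubility of the HCl salts is determined in culture medium containing 5% fetal calf serum at 22 °C.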

HT-29 [3] = test: Drug metabolism in human HT-29 cells assessed as amount of drug metabolized for one log of cell kill at their CT10 concentration for 1 hr; format: ADME, cell-based; settings: ht-29, 1 h
Summary of the method: (§1)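 Stirred single-cell suspensions of anoxic HT29 cells are exposed for 3 h at a drug concentration giving roughly one log kill by 1 h. Clonogenic survival is followed, and extracellular drug is monitored by HPLC. Concentration-time data are fitted for the apparent first-order metabolic rate constant k_met, scaled to MCL cell density. CT₁₀ and M₁₀ (drug metabolized at 10% survival) are interpolated from the fitted PK/PD model.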

SiHa [4] = test: Hypoxic cytotoxicity ratio, ratio of aerobic IC50 to anoxic IC50 for human SiHa cells; format: functional
HT-29 [5] = test: Hypoxic cytotoxicity ratio, ratio of aerobic IC50 to anoxic IC50 for human HT-29 cells; format: functional
SiHa [6] = test: Cytotoxicity against human SiHa cells after 4 hrs under strict hypoxic condition; format: functional, cell-based; settings: Homo sapiens, SiHa, 4 h
HT-29 [7] = test: Metabolic stability in human HT-29 multicellular layer assessed as apparent first-order rate constant under anoxic condition; format: ADME, cell-based; summary of the method: as §1
HT-29 [8] = test: Cytotoxicity against human HT-29 cells assessed as AUC-time curve providing 10% surviving fraction by clonogenic assay; format: functional
HT-29 [9] = test: Drug diffusion coefficient in human HT-29 multicellular layer under 95% oxygen by liquid scintillation counting; format: ADME, cell-based
Summary of the method: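 Tissue diffusion coefficient D measured in HT29 multicellular layers held under 95% O₂ to suppress bioreductive metabolism. Reported as ×10⁻⁷ cm²s⁻¹.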

[10] = culture medium with 5% fetal calf serum, read-out: solubility

Row | solubility ([2]; serum) [mM] | SMILES | IC50 (HT-29 [1]) [µM] | solubility [2, 10] [mM] | Activity (HT-29 [3]) [µM] | Ratio IC50 (SiHa [4]) | Ratio IC50 (HT-29 [5]) | IC50 (SiHa [6]) [µM] | Activity (HT-29 [7]) [min⁻¹] | Activity (HT-29 [8]) [µM·h] | Activity (HT-29 [3]; 1 h) [µM] | D (HT-29 [9]) [cm²/s]
1 |  | CCCN(CCC)CCNc1n[n+]([O-])c2c3c(ccc2[n+]1[O-])CCC3 | 12.4 | 40 | 5626 | 23 | 7 | 3.3 | 0.73 | 66.3 |  | 
2 | > 50 | CN(C)CCNc1n[n+]([O-])c2cc3c(cc2[n+]1[O-])OCO3 |  |  |  |  |  |  | 0.87 |  | 4310 | 
3 |  | CN(C)CCNc1n[n+]([O-])c2cc3c(cc2[n+]1[O-])CCCCC3 | 5.2 | > 53 | 5404 | 88 | 54 | 1.2 | 1.52 | 30.6 |  | 
4 |  | [O-][n+]1nc(NCCCN2CCOCC2)[n+]([O-])c2cc3c(cc21)CCC3 | 21.4 | 48 | 1715 | 44 | 20 | 8.8 | 0.19 | 76.2 |  | 
5 |  | CCc1n[n+]([O-])c2cc3c(cc2[n+]1[O-])CN(C)CC3 | 13.1 | > 47 |  | 6 | 2 | 3.1 |  |  |  | 
6 |  | CCNc1n[n+]([O-])c2cc3c(cc2[n+]1[O-])CN(C)CC3 | 2.6 | > 47 |  | 100 | 59 | 1.1 |  |  |  | 
7 |  | [O-][n+]1nc(NCCN2CCCCC2)[n+]([O-])c2ccc3c(c21)CCC3 | 4.9 | 36 | 5022 | 51 | 53 | 1 | 1.6 | 27.2 |  | 
8 |  | CCc1n[n+]([O-])c2cc3c(cc2[n+]1[O-])CC(CCN1CCOCC1)C3 (stereo not drawn) | 3.6 | > 51 | 984 | 84 | 36 | 1.3 | 0.54 | 15.8 |  | 
9 |  | CCN(CC)CCNc1n[n+]([O-])c2cc3c(cc2[n+]1[O-])CCC3 | 4.1 | 48 | 4521 | 133 | 61 | 1.1 | 1.08 | 36.3 |  | 
10 |  | [O-][n+]1nc(NCCCN2CCOCC2)[n+]([O-])c2cc3c(cc21)CCCC3 | 6.3 | 49 | 3294 | 54 | 25 | 2.6 | 0.69 | 41.6 |  | 
11 |  | [O-][n+]1nc(CCCN2CCOCC2)[n+]([O-])c2cc3c(cc21)CC(CO)C3 (stereo not drawn) | 2.4 | 48 | 2533 | 206 | 121 | 1.8 | 0.9 | 24.4 |  | 
12 |  | [O-][n+]1nc(NCCCN2CCOCC2)[n+]([O-])c2cc3c(cc21)OCC3 | 22 | > 49 | 2660 | 28 | 8 | 3.4 | 0.2 | 116 |  | 
13 |  | [O-][n+]1nc(NCCCN2CCOCC2)[n+]([O-])c2cc3c(cc21)CCO3 | 49 | 46 | 2155 | 14 | 6 | 29 | 0.23 | 82.1 |  | 
14 |  | COc1ccc2c(c1)[n+]([O-])c(NCCN(C)C)n[n+]2[O-] |  |  | 1635 |  | 89 |  | 0.54 | 26.1 |  | 2.3e-07
15 |  | [O-][n+]1nc(CCCN2CCOCC2)[n+]([O-])c2cc3c(cc21)CCO3 | 8.9 | 51 | 986 | 43 | 25 | 5.1 | 0.31 | 27.6 |  | 
16 |  | Nc1n[n+]([O-])c2cc3c(cc2[n+]1[O-])OCC3 | 117 | 0.1 |  |  | 4 | 23 |  |  |  | 
17 |  | CCNc1n[n+]([O-])c2cc3c(cc2[n+]1[O-])CC(N(C)C)C3 (stereo not drawn) |  | 46 |  |  |  |  |  |  |  | 

Row | solubility ([2]; serum) [mM] | SMILES | IC50 (HT-29 [1]) [µM] | solubility [2, 10] [mM] | Activity (HT-29 [3]) [µM] | Ratio IC50 (SiHa [4]) | Ratio IC50 (HT-29 [5]) | IC50 (SiHa [6]) [µM] | Activity (HT-29 [7]) [min⁻¹] | Activity (HT-29 [8]) [µM·h] | Activity (HT-29 [3]; 1 h) [µM] | D (HT-29 [9]) [cm²/s]
18 |  | CCN(CC)CCNc1n[n+]([O-])c2c3c(ccc2[n+]1[O-])CCC3 | 4.2 | > 49 | 3806 | 64 | 17 | 0.9 | 0.97 | 35.1 |  | 
19 |  | CCc1n[n+]([O-])c2cc3c(cc2[n+]1[O-])CC(CO)C3 (stereo not drawn) | 17 | 5 | 2096 | 48 | 45 | 6.5 | 0.47 | 49.7 |  | 
20 |  | CC1Cc2cc3c(cc2C1)[n+]([O-])c(CCCN1CCOCC1)n[n+]3[O-] (stereo not drawn) |  | 36 | 2059 |  |  |  | 0.96 |  |  | 
21 |  | [O-][n+]1nc(NCCCN2CCOCC2)[n+]([O-])c2ccc3c(c21)CCC3 | 38 | 46 | 4108 | 33 | 24 | 13.9 | 0.2 | 176.4 |  | 
22 |  | CCN(CC)CCNc1n[n+]([O-])c2cc3c(cc2[n+]1[O-])OCC3 | 10 | 47 | 1718 | 122 | 113 | 3.4 | 0.26 | 58 |  | 
23 |  | CCc1n[n+]([O-])c2cc3c(cc2[n+]1[O-])CC(CN1CCOCC1)C3 (stereo not drawn) | 4.8 | 43 | 1544 | 62 | 31 | 2.4 | 0.54 | 24.1 |  | 
24 |  | CCN1Cc2cc3c(cc2C1)[n+]([O-])c(N)n[n+]3[O-] | 1.5 | 6 | 2022 | 80 |  | 0.8 | 2.2 | 8.1 |  | 
25 |  | CC1Cc2cc3c(cc2C1)[n+]([O-])c(NCCN(C)C)n[n+]3[O-] (stereo not drawn) | 3.5 | > 49 | 3057 | 97 | 54 | 1.4 | 1.49 | 23 |  | 
26 |  | Nc1n[n+]([O-])c2ccccc2[n+]1[O-] [TIRAPAZAMINE] |  |  | 1698 |  |  |  |  | 24.3 |  | 4.04e-07
27 |  | CC1Cc2cc3c(cc2C1)[n+]([O-])c(NCCCN1CCOCC1)n[n+]3[O-] (stereo not drawn) | 19 | > 49 | 1903 | 50 | 25 | 8.4 | 0.13 | 122.9 |  | 
28 |  | Nc1n[n+]([O-])c2cc3c(cc2[n+]1[O-])CCC3 | 15.2 | 3 | 7735 | 31 | 27 | 8.3 | 0.47 | 106 |  | 
29 |  | CN(C)CCNc1n[n+]([O-])c2c3c(ccc2[n+]1[O-])CCCC3 | 3.4 | 47 | 4223 | 64 | 18 | 1 | 1.78 | 19.5 |  | 
30 |  | CC1Cc2cc3c(cc2C1)[n+]([O-])c(CCCO)n[n+]3[O-] (stereo not drawn) | 13 | 10 | 2394 | 104 | 80 | 8 | 0.24 | 85.3 |  | 
31 |  | CN(C)CCNc1n[n+]([O-])c2c3c(ccc2[n+]1[O-])OCCC3 | 4.1 | 47 | 3124 | 66 | 14 | 0.7 | 0.59 | 46.1 |  | 
32 |  | CCc1n[n+]([O-])c2cc3c(cc2[n+]1[O-])CC(CCO)C3 (stereo not drawn) | 7.7 | 2 | 2641 | 86 | 102 | 2.9 | 0.54 | 41.3 |  | 
33 |  | CN(C)CCNc1n[n+]([O-])c2cc3c(cc2[n+]1[O-])OCC3 | 5.2 | 49 | 3000 | 128 | 46 | 1.9 | 0.6 | 43.3 |  | 
